Measurements as given in PMC8248332 (Chembiochem, 2021).
Square brackets hold non-standard residues; d marks the D form. Peptide text beside a SMILES is read from it. pS = N[C@@H](COP(=O)(O)O)C(=O)O

Experiments:
14‐3‐3ζ = settings: CRaf and the isomer 14‐3‐3ζ; Molzan et al.; cited from earlier work
14‐3‐3σ = target: T1, 14‐3‐3σ (Homo sapiens, UniProt P31947); experiment: Isothermal titration calorimetry; format: binding; settings: dissolved CRaf (1 mM) into 14‐3‐3σ (50 μM), HEPES 25 mM pH 7.4, 25 °C
T1 sequence (P31947 1-248): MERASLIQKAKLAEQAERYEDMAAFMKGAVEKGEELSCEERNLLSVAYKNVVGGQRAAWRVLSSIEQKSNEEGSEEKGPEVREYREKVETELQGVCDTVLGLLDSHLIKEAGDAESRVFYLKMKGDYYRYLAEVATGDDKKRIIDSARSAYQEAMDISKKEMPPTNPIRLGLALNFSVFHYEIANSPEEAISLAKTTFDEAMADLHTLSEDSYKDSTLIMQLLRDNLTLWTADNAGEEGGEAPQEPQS
Method in brief: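 14-3-3σ purified by size-exclusion chromatography (20 mM Tris-HCl pH 7.5, 150 mM NaCl, 2 mM DTT), then dialysed into 25 mM HEPES pH 7.4. Cell held 300 μL protein. First injection 0.4 μL, mixing time 0.8 s, 180 s between injections. Enthalpy per injection versus peptide:protein molar ratio fitted sigmoidally; inflection point gives N, slope there gives KD.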

binding ratio from ITC (peptide/protein), N (14‐3‐3σ): 0.84±0.01
Compound: CC(C)C[C@H](NC(=O)[C@H](CO)NC(=O)CNC(=O)[C@H](CCC(=O)O)NC(=O)[C@H](CO)NC(=O)[C@H](CS)NC(=O)[C@@H]1CCCN1C(=O)[C@H](CO)NC(=O)[C@H](CO)NC(=O)[C@@H](NC(=O)[C@H](CC(N)=O)NC(=O)[C@H](Cc1ccccc1)NC(=O)[C@@H](NC(=O)[C@H](Cc1ccccc1)NC(=O)[C@H](C)NC(=O)[C@H](Cc1c[nH]cn1)NC(=O)[C@@H]1CCCN1C(=O)[C@@H](NC(=O)[C@H](COP(=O)(O)O)NC(=O)[C@H](Cc1ccc(O)cc1)NC(=O)[C@H](CCCNC(=N)N)NC(=O)[C@H](Cc1c[nH]cn1)NC(=O)[C@@H](N)CCC(N)=O)[C@@H](C)O)[C@@H](C)O)[C@@H](C)O)C(=O)N[C@@H](CO)C(=O)N[C@@H](CCC(N)=O)C(=O)N[C@@H](CCCNC(=N)N)C(=O)N[C@@H](CCC(N)=O)C(=O)N[C@@H](CCCNC(=N)N)C(=O)N[C@@H](CO)C(=O)N[C@H](C(=O)N[C@@H](COP(=O)(O)O)C(=O)N[C@H](C(=O)N1CCC[C@H]1C(=O)N[C@@H](CC(N)=O)C(=O)N[C@H](C(=O)N[C@@H](Cc1c[nH]cn1)C(N)=O)C(C)C)[C@@H](C)O)[C@@H](C)O [CRaf] (H-QHRY[pS]TPHAFTFNTSSPCSEGSLSQRQRST[pS]TPNVH-NH2)
Kd (14‐3‐3ζ): 80 nM
